Experimental data taken from PubChem BioAssay AID624400 (The Scripps Research Institute Molecular Screening Center, 2012).

Each compound was assayed on aryl hydrocarbon receptor (Cavia porcellus) (assay: competitors of radiolabeled TCDD at AHR – cell lysate, guinea pig liver cytosol, radiometric, set 2, counter-screen for AHR activator project, late-stage follow-up (AID 624400)). Details: [3H]TCDD binding, hydroxyapatite, at 10 µM, active compounds read high.
Method in brief: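 material = guinea pig hepatic cytosol with AHR | doses = single nominal dose of 10 µM, 2% DMSO | replicates = triplicate | times = 1 h binding incubation at room temperature | benchmarks = TCDF (200 nM) for nonspecific binding | also added = 2 nM [3H]TCDD | measured by = scintillation counting of hydroxyapatite-bound [3H]TCDD after Tween 80 buffer washes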

inhibition | Compound
34.8% | Cc1ccc(-c2cc(-c3cccc(F)c3)n[nH]2)c(O)c1
19.8% | Cc1ccc(-c2cc(-c3ccc(F)cc3)n[nH]2)c(O)c1
61.7% | Cc1ccc(-c2cc(-c3ccc(Cl)cc3)n[nH]2)c(O)c1
